The text below walks through data of ChEMBL document CHEMBL1122443, “Synthesis and antitumor evaluation of selected 5,6-disubstituted 1(2)H-indazole-4,7-diones” (1983).

What all share (format): functional
Experiment [1] deals with Mus musculus. In words: Average days survived for treated / average days survived for control at 0.5 (mg/kg); 10.5/9.2.
The subject of experiment [2] is Mus musculus. The experiment is described as follows: Average days survived for treated / average days survived for control at 20 (mg/kg); 3.6/9.2.
Experiment [3] has as its system Mus musculus. The experiment is described as follows: Anti tumor activity in mice bearing lymphocytic leukemia P-388 at 20 mg/kg. In outline: (§1)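 Male BDF1 mice (20–23 g) inoculated ip with 1 × 10⁶ P-388 lymphocytic leukemia cells on day 0. Test agents were given ip once daily on days 1–14, with 0.05% Tween 80 as vehicle for treated and control groups. Read-out is %T/C, the mean days survived by treated over control. Values above 125% were counted as significant. 5-Fluorouracil was the positive control.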

Experiment [4] relates to Mus musculus. The experiment is described as follows: Antitumor activity in CF1 mice bearing Ehrlich ascites carcinoma measured as percent ascrit packed cell volume at 5 mg/kg. In outline:
(§2)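 Male CF1 mice (22–25 g) received 2 × 10⁶ Ehrlich carcinoma cells ip on day 0. Dosing was ip daily on days 1–8, with sacrifice on day 9. Ascites fluid volume per mouse and ascrit (packed cell volume) were measured for each group. Vehicle was 0.05% Tween 80, or 5% absolute EtOH in 0.05% Tween 80, used for both compound and control. 6-Mercaptopurine was the positive control.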

For experiment [5], the system named is Mus musculus. The experiment is described as follows: Antitumor activity in CF1 mice bearing Ehrlich ascites carcinoma measured as percentage inhibition at 5 mg/kg. In outline: (§3)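 Ehrlich ascites model in male CF1 mice (22–25 g): 2 × 10⁶ cells ip on day 0, ip dosing days 1–8, kill on day 9. Percent inhibition = 100 − [(treated volume × treated ascrit)/(control volume × control ascrit)]. Greater than 80% was taken as significant. Vehicle was 0.05% Tween 80, alone or with 5% absolute EtOH. 6-Mercaptopurine was the positive control.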

In experiment [6] the test system is Mus musculus. In words: Antitumor activity in CF1 mice bearing Ehrlich ascites carcinoma measured as ascites volume at 6 mg/kg. Put shortly: as §2
Experiment [7] relates to Mus musculus. The experiment is described as follows: Average days survived for treated / average days survived for control at 12 (mg/kg); 9/9.2.
Experiment [8] concerns Mus musculus. In words: Average days survived for treated / average days survived for control at 10 (mg/kg); 12.6/9.2.
The test system of experiment [9] is Mus musculus. In words: Anti tumor activity in mice bearing lymphocytic leukemia P-388 at 12 mg/kg. Put shortly: as §1
Experiment [10] concerns Mus musculus. In words: Antitumor activity in CF1 mice bearing Ehrlich ascites carcinoma measured as survivors on day 9 at 5 mg/kg; 5/5.
Experiment [11] relates to Mus musculus. The experiment is described as follows: Average days survived for treated / average days survived for control at 15 (mg/kg); 9.2/9.2.
In experiment [12] the test system is Mus musculus. In words: Average days survived for treated / average days survived for control at 1 (mg/kg); 11/9.2.
In experiment [13] the test system is Mus musculus. In words: Antitumor activity in CF1 mice bearing Ehrlich ascites carcinoma measured as survivors on day 9 at 6 mg/kg; 5/6.
Experiment [14] has as its system Mus musculus. In words: Anti tumor activity in mice bearing lymphocytic leukemia P-388 at 10 mg/kg. In outline:
as §1

The subject of experiment [15] is Mus musculus. The experiment is described as follows: Antitumor activity in CF1 mice bearing Ehrlich ascites carcinoma measured as ascites volume at 5 mg/kg. Put shortly:
as §2

For experiment [16], the system named is Mus musculus. The experiment is described as follows: Anti tumor activity in mice bearing lymphocytic leukemia P-388 at 0.5 mg/kg. Put shortly: (§4)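 Male BDF1 mice (20–23 g) were inoculated ip with 1 × 10⁶ P-388 leukemia cells on day 0. Compound was given ip once daily on days 1–14 in 0.05% Tween 80 vehicle, with a vehicle control group and 5-fluorouracil as positive control. Activity was scored as % T/C, average days survived treated/control, with >125% taken as significant.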

Experiment [17] concerns Mus musculus. In words: Anti tumor activity in mice bearing lymphocytic leukemia P-388 at 15 mg/kg. Put shortly: as §1
Experiment [18] concerns Mus musculus. In words: Antitumor activity in CF1 mice bearing Ehrlich ascites carcinoma measured as percentage inhibition at 6 mg/kg. In outline:
as §3

Experiment [19] concerns Mus musculus. The experiment is described as follows: Anti tumor activity in mice bearing lymphocytic leukemia P-388 at 1 mg/kg. Put shortly: as §4
For experiment [20], the system named is Mus musculus. The experiment is described as follows: Anti tumor activity in mice bearing lymphocytic leukemia P-388 at 5 mg/kg. Put shortly:
as §4

Experiment [21] concerns Mus musculus. In words: Average days survived for treated / average days survived for control at 5 (mg/kg); 10.9/9.2.
Experiment [22] deals with Mus musculus. The experiment is described as follows: Antitumor activity in CF1 mice bearing Ehrlich ascites carcinoma measured as percent ascrit packed cell volume at 6 mg/kg. In outline: as §2

Molecules are shown by their SMILES.

The term T/C denotes the ratio of treated to control. In general, inhibition in vivo refers to the share of the control response that was lost under treatment. A higher inhibition in vivo goes with a response far below the control.

Turning to `O=C1C(Cl)=C(Cl)C(=O)c2[nH]ncc21`, the “Average survival (days)” value was determined as 10.5 in experiment [1]; 3.6 in [2]; 9 in [7]; 12.6 in experiment [8]; 9.2 in experiment [11]; 11 in experiment [12]. The “Average survival (days)” value in experiment [21] worked out at 10.9. The T/C in experiment [3] is 39%; in experiment [9], 98%; in experiment [14] it was 137%; in experiment [16] it was 114%; in experiment [17], 104%; in experiment [19] it was 120%. The molecule also yielded a T/C in experiment [20] of 118%. Also, the packed cell volume in experiment [4] was 4.5%; in [22] it was 24.1%. In experiment [5], 5 mg/kg produced 98.6% inhibition in vivo. Also, the ascites volume in experiment [6] was 0.6 ml mouse-1; in experiment [15] it was 0.48 ml mouse-1. The Survivors in [10] and in experiment [13] was 5 each time. In experiment [18], this molecule had an inhibition in vivo at 6 mg/kg of 85.4%.
